Data reported in ChEMBL document CHEMBL1687750, “Nonclinical pharmacokinetics of oseltamivir and oseltamivir carboxylate in the central nervous system” (Antimicrob Agents Chemother, 2009).

Assays:
[1] = Cmax in perfused Sprague-Dawley rat cerebrospinal fluid at 30 mg/kg, iv; format: ADME, organism-based; parameters: dose 30 mg/kg, route intravenous
Procedure, shortened: (§1)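 Nonfasted adult rats received 30 mg/kg in aqueous 0.9% NaCl (pH 4.0) by slow tail-vein injection over 20–30 s. Groups were sampled at 5 min and 0.25, 0.5, 1, 2, 4 and 8 h, with 4–5 rats per time point, under terminal isoflurane. Blood was taken by heart puncture and CSF from the cisterna magna. Brains were homogenized either unperfused or after transcardial saline perfusion. Samples were assayed by LC-MS/MS, and pooled composite data were analyzed noncompartmentally.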

[2] = Permeability from […] of Spodoptera frugiperda Sf9 cells over expressing human BCRP1; format: ADME, cell-based
Procedure, shortened: (§2)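 Membrane vesicles (20–50 µg) from insect cells expressing recombinant human BCRP1, MRP1 or MRP3 were prewarmed at 37°C. They were incubated for 60 s at 37°C with 14C-oseltamivir (3.8 µM) or OC (3.1 µM), with or without 5 mM ATP, in sucrose/KNO3/Mg(NO3)2/HEPES-Tris pH 7.4. The reaction was stopped with ice-cold buffer containing taurocholate, followed by rapid nitrocellulose filtration and scintillation counting. Determinations were in triplicate.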

[3] = […] of Spodoptera frugiperda Sf9 cells over expressing human MRP1; format: ADME, cell-based; procedure, shortened: as §2
[4] = Permeability from […] of Spodoptera frugiperda Sf9 cells over expressing human MRP3; format: ADME, cell-based; procedure, shortened: as §2
[5] = Prodrug conversion in 7 days old male rat liver S9 fractions assessed as paranitrophenol generation rate assessed per mg of protein per min; format: ADME, subcellular, S9 fraction
[6] = Cmax in non-perfused Sprague-Dawley rat plasma at 30 mg/kg, iv; format: ADME, organism-based; parameters: dose 30 mg/kg, route intravenous; procedure, shortened: as §1
[7] = Cmax in non-perfused Sprague-Dawley rat cerebrospinal fluid at 30 mg/kg, iv; format: ADME, organism-based; parameters: dose 30 mg/kg, route intravenous; procedure, shortened: as §1
[8] = Cmax in non-perfused Sprague-Dawley rat brain at 30 mg/kg, iv; format: ADME, organism-based; parameters: dose 30 mg/kg, route intravenous; procedure, shortened: as §1
[9] = Cmax in perfused Sprague-Dawley rat plasma at 30 mg/kg, iv; format: ADME, organism-based; parameters: dose 30 mg/kg, route intravenous; procedure, shortened: as §1
[10] = Cmax in perfused Sprague-Dawley rat brain at 30 mg/kg, iv; format: ADME, organism-based; parameters: dose 30 mg/kg, route intravenous; procedure, shortened: as §1
[11] = Terminal half life in non-perfused Sprague-Dawley rat plasma at 30 mg/kg, iv; format: ADME, organism-based; parameters: dose 30 mg/kg, route intravenous; settings: read-out: beta t1/2 (converted)
Procedure, shortened: (§3)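 Nonfasted Sprague-Dawley rats given 30 mg/kg i.v. in 0.9% NaCl pH 4.0 by tail vein over 20–30 s. Terminal sampling under isoflurane at 5 min, 0.25, 0.5, 1, 2, 4 and 8 h (4–5 rats/time): plasma, CSF, and brain homogenate, with or without saline perfusion. LC-MS/MS. t1/2, Vss and ratios from noncompartmental analysis of pooled composite concentrations.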

[12] = Terminal half life in non-perfused Sprague-Dawley rat cerebrospinal fluid at 30 mg/kg, iv; format: ADME, organism-based; parameters: dose 30 mg/kg, route intravenous; settings: read-out: beta t1/2 (converted); procedure, shortened: as §3
[13] = Terminal half life in non-perfused Sprague-Dawley rat brain at 30 mg/kg, iv; format: ADME, organism-based; parameters: dose 30 mg/kg, route intravenous; settings: read-out: beta t1/2 (converted); procedure, shortened: as §3
[14] = Terminal half life in perfused Sprague-Dawley rat plasma at 30 mg/kg, iv; format: ADME, organism-based; parameters: dose 30 mg/kg, route intravenous; settings: read-out: beta t1/2 (converted); procedure, shortened: as §3
[15] = Terminal half life in perfused Sprague-Dawley rat cerebrospinal fluid at 30 mg/kg, iv; format: ADME, organism-based; parameters: dose 30 mg/kg, route intravenous; settings: read-out: beta t1/2 (converted); procedure, shortened: as §3
[16] = Terminal half life in perfused Sprague-Dawley rat brain at 30 mg/kg, iv; format: ADME, organism-based; parameters: dose 30 mg/kg, route intravenous; settings: read-out: beta t1/2 (converted); procedure, shortened: as §3
[17] = Cmax in perfused Sprague-Dawley rat plasma at 1000 mg/kg, po; format: ADME, organism-based; parameters: dose 1000 mg/kg, route oral
Procedure, shortened: (§4)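 Oseltamivir phosphate was given by oral gavage at 1,000 mg/kg free base. Sampling was at 1, 2, 4, 6 and 8 h, with 4 rats per time point, under terminal isoflurane. Blood was taken by cardiac puncture and CSF from the cisterna magna. Brains were perfused transcardially with saline before homogenization. Samples were quantified by LC-MS/MS, with noncompartmental analysis of pooled composite data giving AUC0-8 h and concentration ratios.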

[18] = Cmax in perfused Sprague-Dawley rat cerebrospinal fluid at 1000 mg/kg, po; format: ADME, organism-based; parameters: dose 1000 mg/kg, route oral; procedure, shortened: as §4
[19] = Cmax in perfused Sprague-Dawley rat brain at 1000 mg/kg, po; format: ADME, organism-based; parameters: dose 1000 mg/kg, route oral; procedure, shortened: as §4
[20] = AUC (0 to 8 hrs) ratio in brain to plasma in perfused Sprague-Dawley rat at 1000 mg/kg, po; format: ADME, organism-based; parameters: dose 1000 mg/kg, route oral; settings: brain and plasma, read-out: Ratio AUC; procedure, shortened: as §4
[21] = AUC (0 to 8 hrs) ratio in cerebrospinal fluid to brain in perfused Sprague-Dawley rat at 1000 mg/kg, po; format: ADME, organism-based; parameters: dose 1000 mg/kg, route oral; settings: in vivo; procedure, shortened: as §4
[22] = system: Brain; assay: Ratio of AUC (0 to infinity) after iv dose to AUC (0 to 8 hrs) after po dose in perfused Sprague-Dawley rat brain at 1000 mg/kg; format: ADME, organism-based; parameters: dose 1000 mg/kg, route oral; settings: in vivo
Procedure, shortened: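 Sprague-Dawley rats, nonfasted. i.v.: 30 mg/kg in 0.9% NaCl pH 4.0, slow tail-vein injection, sampled at 5 min and 0.25–8 h. Oral gavage: 1,000 mg/kg free base, sampled 1–8 h. Four or five rats per time point, with cardiac blood and cisterna magna CSF. Brains taken with or without saline transcardial perfusion (oral study perfused). LC-MS/MS. AUC by noncompartmental analysis of pooled composite data.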

[23] = AUC ratio in cerebrospinal fluid to plasma in Sprague-Dawley rat at 30 mg/kg, iv; format: ADME, organism-based; parameters: dose 30 mg/kg, route intravenous; settings: cerebrospinal fluid and plasma, read-out: Ratio AUC; procedure, shortened: as §1
[24] = AUC (0 to 8 hrs) ratio in cerebrospinal fluid to plasma in perfused Sprague-Dawley rat at 1000 mg/kg, po; format: ADME, organism-based; parameters: dose 1000 mg/kg, route oral; settings: cerebrospinal fluid and plasma, read-out: Ratio AUC; procedure, shortened: as §4
[25] = system: Brain; assay: AUC (0 to 8 hrs) after iv dose in perfused Sprague-Dawley rat brain at 30 mg/kg; settings: in vivo
[26] = system: Plasma; assay: AUC (0 to 8 hrs) after iv dose in perfused Sprague-Dawley rat plasma at 30 mg/kg; settings: in vivo
[27] = system: Plasma; assay: AUC (0 to 8 hrs) after po dose in perfused Sprague-Dawley rat plasma at 1000 mg/kg; settings: in vivo
[28] = system: Brain; assay: AUC (0 to 8 hrs) after iv dose in non-perfused Sprague-Dawley rat brain at 30 mg/kg; settings: in vivo
[29] = system: Cerebrospinal fluid; assay: AUC (0 to 8 hrs) after iv dose in perfused Sprague-Dawley rat cerebrospinal fluid at 30 mg/kg; settings: in vivo
[30] = system: Cerebrospinal fluid; assay: AUC (0 to 8 hrs) after po dose in perfused Sprague-Dawley rat cerebrospinal fluid at 1000 mg/kg; settings: in vivo
[31] = system: Cerebrospinal fluid; assay: AUC (0 to 8 hrs) after iv dose in non-perfused Sprague-Dawley rat cerebrospinal fluid at 30 mg/kg; settings: in vivo
[32] = Cmax ratio in cerebrospinal fluid to plasma in perfused Sprague-Dawley rat at 30 mg/kg, iv; format: ADME, organism-based, CSF/Plasma; parameters: dose 30 mg/kg, route intravenous; settings: cerebrospinal fluid and plasma; procedure, shortened: as §1
[33] = system: Cerebrospinal fluid; assay: Cmax in perfused Sprague-Dawley rat cerebrospinal fluid assessed as active metabolite oseltamivir carboxylate level at 30 mg/kg, iv; format: ADME, organism-based; parameters: dose 30 mg/kg, route intravenous; settings: in vivo, BLD = below limit of detection; procedure, shortened: as §1

SMILES | Cmax [1] [µg/mL] | permeability [2] | permeability [3] | permeability [4] | Cmax [6] [µg/mL] | Cmax [7] [µg/mL] | Cmax [8] [ng/g] | Cmax [9] [µg/mL] | Cmax [10] [ng/g] | half-life [11] [h] | half-life [12] [h] | half-life [13] [h] | half-life [14] [h] | half-life [15] [h] | half-life [16] [h] | Cmax [17] [µg/mL] | Cmax [18] [µg/mL] | Cmax [19] [ng/g] | Kp [20] | Ratio AUC [21] | other results
CCOC(=O)C1=C[C@@H](OC(CC)CC)[C@H](NC(C)=O)[C@@H](N)C1 [OSELTAMIVIR] | 0.921 | impermeable | impermeable | impermeable | 12 | 0.897 | 712 | 12.5 | 491 | 1.35 | 0.813 | 2.45 | 1.59 | 0.812 | 1.51 | 16.3 | 1.12 | 2310 | 0.12 | 0.55 | Activity [5]: 467 nmol; AUC [22]: 13600 ng·h/g; Kp [23]: 0.09; Kp [24]: 0.07; AUC [25]: 1160; AUC [26]: 5330; AUC [27]: 107000; AUC [28]: 1310; AUC [29]: 472; AUC [30]: 7470; AUC [31]: 450
CCC(CC)O[C@@H]1C=C(C(=O)O)C[C@H](N)[C@H]1NC(C)=O [OSELTAMIVIR CARBOXYLATE] | 0.249 | impermeable | impermeable | impermeable | 72.3 | 0.227 | 1710 | 86.3 | 605 | 1.64 | 0.342 | 0.379 | 1.69 | 0.382 | 0.478 | 49.7 | 0.363 | 641 | 0.01 | 0.64 | Kp [32]: 0.003; Cmax [33]: BLD; Ratio AUC [22]: 3450; Kp [24]: 0.007; AUC [25]: 305; AUC [26]: 33800; AUC [27]: 286000; AUC [28]: 687; AUC [29]: 137; AUC [30]: 1940; AUC [31]: 128
